From ChEMBL document CHEMBL2331458, “Examination of the mode of action of the almiramide family of natural products against the kinetoplastid parasite Trypanosoma brucei” (J Nat Prod, 2013) come the findings set out here.

Non-standard residues stand in square brackets, D forms with d. Residues, ends and D or L forms follow the SMILES beside them. *: point of attachment. NH(CH2CH2O)2CH2CH2NHBiotin = O=C(CCCC[C@@H]1SC[C@@H]2NC(=O)N[C@@H]21)NCCOCCOCCN*; Octanoyl(2R-Me,7,8-dehydro) = C=CCCCC[C@@H](C)C(=O)*; Oct7ynoyl(2R-Me) = C#CCCCC[C@@H](C)C(=O)*; NMeF = CN[C@@H](Cc1ccccc1)C(=O)O; X4 = CC(=O)CCCC[C@@H](C)C(=O)*; Oct(7)enoyl = C=CCCCCCC(=O)*; Oct(7)ynoyl = C#CCCCCCC(=O)*; NMeV = CN[C@H](C(=O)O)C(C)C; Hept6ynoyl = C#CCCCCC(=O)*; X5 = COC(=O)CCCCCCCCN(C)*; NMeA = CN[C@@H](C)C(=O)O; X6 = COC(=O)COCCOCCN(C)*; X3 = C=CCCCCC(=O)* Where only a bound is given, the exact number is not on record here.

The test system of series [1] is Trypanosoma brucei brucei. Put plainly: Antiparasitic activity against Trypanosoma brucei brucei 427-221 assessed as growth inhibition after 48 hrs by cellTiter-Glo assay. The format is functional, organism-based. The settings on record: 427-221, 48 h. An outline of the steps:
(§1)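 T. b. brucei 427-221 was grown at 37 °C and 5% CO2 in HMI-9 with 10% FBS, 10% Serum Plus and penicillin/streptomycin, then seeded at 2×10^4/mL. Compounds were serially diluted in DMSO (1% final) and exposed for 48 h. Viability was read by CellTiter-Glo ATP luminescence. Percent inhibition was normalized to thimerosal (2 µM final) and DMSO controls, and IC50 was derived by curve fitting.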

The nature of series [2]: Cytotoxicity against african green monkey Vero cells. The series is classed as cell-based. To be noted: chlorocebus sabaeus, read-out: LD50 (the source's name).
The nature of series [3]: Selectivity index, ratio of LD50 for african green monkey Vero cells to IC50 for Trypanosoma brucei brucei 427-221. The series is classed as toxicity, cell-based. The settings on record: read-out: Ratio LD50/IC50.
The subject of series [4] is Trypanosoma brucei. Nature of the series: Antiparasitic activity against Trypanosoma brucei assessed as growth inhibition. The format is functional, organism-based. An outline of the steps:
as §1

Series [5] has as its system Leishmania donovani. Put plainly: Antiparasitic activity against Leishmania donovani assessed as growth inhibition. The format is functional, organism-based.

For `C=CCCCCCC(=O)N(C)[C@H](C(=O)N(C)[C@H](C(=O)N(C)[C@H](C(=O)N(C)[C@@H](C)C(=O)N(C)[C@@H](Cc1ccccc1)C(=O)N(C)CCCCCCCCC(=O)OC)C(C)C)C(C)C)C(C)C` ({Oct(7)enoyl}-[NMeV][NMeV][NMeV][NMeA][NMeF]-X5), in series [1], the IC50 (in general, the concentration that inhibits the measured activity by half) amounted to 0.7 µM.
Consider `C#CCCCCC(=O)N(C)[C@H](C(=O)N(C)[C@H](C(=O)N(C)[C@H](C(=O)N(C)[C@@H](C)C(=O)N(C)[C@@H](Cc1ccccc1)C(=O)O)C(C)C)C(C)C)C(C)C` (Hept6ynoyl-[NMeV][NMeV][NMeV][NMeA][NMeF]-OH), for which, in series [2], the CC50 worked out at 281 µM. The IC50 in series [1] is greater than 13.7 µM.
On to `C#CCCCCC(=O)N(C)[C@H](C(=O)N(C)[C@H](C(=O)N(C)[C@H](C(=O)N(C)[C@@H](C)C(=O)N(C)[C@@H](Cc1ccccc1)C(=O)N(C)C)C(C)C)C(C)C)C(C)C` (Hept6ynoyl-[NMeV][NMeV][NMeV][NMeA][NMeF]-NMe2), for which the selectivity ratio in series [3] is 120. Besides, in series [2], the CC50 was determined as 156 µM. Also, the IC50 in series [1] is 1.3 µM.
As to `C#CCCCCCC(=O)N(C)[C@H](C(=O)N(C)[C@H](C(=O)N(C)[C@H](C(=O)N(C)[C@@H](C)C(=O)N(C)[C@@H](Cc1ccccc1)C(=O)O)C(C)C)C(C)C)C(C)C` ({Oct(7)ynoyl}-[NMeV][NMeV][NMeV][NMeA][NMeF]-OH), in series [3], the selectivity ratio was greater than 6.7. Besides, in series [2], the CC50 was greater than 68.9 µM. Also, the IC50 in series [1] is 10.3 µM.
Consider `CC(=O)CCCC[C@@H](C)C(=O)N(C)[C@H](C(=O)N(C)[C@H](C(=O)N[C@H](C(=O)N(C)[C@@H](C)C(=O)N(C)[C@@H](Cc1ccccc1)C(N)=O)C(C)C)C(C)C)C(C)C` [ALMIRAMIDE A] (X4-[NMeV][NMeV]V[NMeA][NMeF]-NH2), for which the CC50 in series [2] turned out to be 113 µM.
`N=C(N)c1ccc(OCCCCCOc2ccc(C(=N)N)cc2)cc1` [PENTAMIDINE]: in series [4], the IC50 was found to be 0.03 µM.
In the case of `C#CCCCCCC(=O)N(C)[C@H](C(=O)N(C)[C@H](C(=O)N(C)[C@H](C(=O)N(C)[C@@H](C)C(=O)N(C)[C@@H](Cc1ccccc1)C(=O)OC)C(C)C)C(C)C)C(C)C` ({Oct(7)ynoyl}-[NMeV][NMeV][NMeV][NMeA][NMeF]-OMe), the selectivity ratio in series [3] came out at 45. In addition, the CC50 in series [2] was 27 µM. The IC50 in series [1] turned out to be 0.6 µM.
For `C=CCCCCCC(=O)N(C)[C@H](C(=O)N(C)[C@H](C(=O)N(C)[C@H](C(=O)N(C)[C@@H](C)C(=O)N(C)[C@@H](Cc1ccccc1)C(=O)N(C)C)C(C)C)C(C)C)C(C)C` ({Oct(7)enoyl}-[NMeV][NMeV][NMeV][NMeA][NMeF]-NMe2), the selectivity ratio in series [3] is 40. Besides, the CC50 in series [2] stood at 23.8 µM. The IC50 in series [1] was 0.6 µM; in series [5], 2.7 µM.
On to `C=CCCCCCC(=O)N(C)[C@H](C(=O)N(C)[C@H](C(=O)N(C)[C@H](C(=O)N(C)[C@@H](C)C(=O)N(C)[C@@H](Cc1ccccc1)C(=O)N(C)CCOCCOCC(=O)OC)C(C)C)C(C)C)C(C)C` ({Oct(7)enoyl}-[NMeV][NMeV][NMeV][NMeA][NMeF]-X6), for which, in series [1], the IC50 is 3.5 µM.
On to `Nc1nc(N)nc(Nc2ccc([As]3SCC(CO)S3)cc2)n1` (configuration not stated) [MELARSOPROL], for which the IC50 in series [4] stood at 0.01 µM.
`C=CCCCCCC(=O)N(C)[C@H](C(=O)N(C)[C@H](C(=O)N(C)[C@H](C(=O)N(C)[C@@H](C)C(=O)N(C)[C@@H](Cc1ccccc1)C(=O)O)C(C)C)C(C)C)C(C)C` ({Oct(7)enoyl}-[NMeV][NMeV][NMeV][NMeA][NMeF]-OH): the CC50 in series [2] stood at 192 µM. Also, the IC50 in series [1] is greater than 13.7 µM.
Regarding `C=CCCCCCC(=O)N(C)[C@H](C(=O)N(C)[C@H](C(=O)N(C)[C@H](C(=O)N(C)[C@@H](C)C(=O)N(C)[C@@H](Cc1ccccc1)C(=O)NCCOCCOCCNC(=O)CCCC[C@@H]1SC[C@@H]2NC(=O)N[C@@H]21)C(C)C)C(C)C)C(C)C` ({Oct(7)enoyl}-[NMeV][NMeV][NMeV][NMeA][NMeF]-{NH(CH2CH2O)2CH2CH2NHBiotin}), the IC50 in series [5] came to 9.9 µM.
Regarding `C#CCCCCC(=O)N(C)[C@H](C(=O)N(C)[C@H](C(=O)N(C)[C@H](C(=O)N(C)[C@@H](C)C(=O)N(C)[C@@H](Cc1ccccc1)C(=O)OC)C(C)C)C(C)C)C(C)C` (Hept6ynoyl-[NMeV][NMeV][NMeV][NMeA][NMeF]-OMe), the selectivity ratio in series [3] is 69. Besides, in series [2], the CC50 worked out at 41.4 µM. For the same compound, the IC50 in series [1] amounted to 0.6 µM.
With `NCCCC(N)(C(=O)O)C(F)F` (configuration not stated) [EFLORNITHINE], the IC50 in series [4] worked out at 59 µM.
On the same count and under the same terms, next, `Cc1ccc(C(=O)Nc2ccc(S(=O)(=O)O)c3cc(S(=O)(=O)O)cc(S(=O)(=O)O)c23)cc1NC(=O)c1cccc(NC(=O)Nc2cccc(C(=O)Nc3cc(C(=O)Nc4ccc(S(=O)(=O)O)c5cc(S(=O)(=O)O)cc(S(=O)(=O)O)c45)ccc3C)c2)c1` [SURAMIN]: 1.4 µM.
Turning to `C=CCCCCC(=O)N(C)[C@H](C(=O)N(C)[C@H](C(=O)N(C)[C@H](C(=O)N(C)[C@@H](C)C(=O)N(C)[C@@H](Cc1ccccc1)C(=O)N(C)C)C(C)C)C(C)C)C(C)C` (X3-[NMeV][NMeV][NMeV][NMeA][NMeF]-NMe2), in series [3], the selectivity ratio turned out to be 160. Further, in series [2], the CC50 worked out at 93.1 µM. Further, the IC50 in series [1] stood at 0.6 µM; in series [5] it was 6.7 µM.
With `C=CCCCC[C@@H](C)C(=O)N(C)[C@H](C(=O)N(C)[C@H](C(=O)N[C@H](C(=O)N(C)[C@@H](C)C(=O)N(C)[C@@H](Cc1ccccc1)C(N)=O)C(C)C)C(C)C)C(C)C` [ALMIRAMIDE C] ({Octanoyl(2R-Me,7,8-dehydro)}-[NMeV][NMeV]V[NMeA][NMeF]-NH2), the selectivity ratio in series [3] came out at 11. Besides, in series [2], the CC50 is 33.1 µM. The IC50 in series [1] came out at 3 µM.
The matching figures for `C=CCCCCC(=O)N(C)[C@H](C(=O)N(C)[C@H](C(=O)N(C)[C@H](C(=O)N(C)[C@@H](C)C(=O)N(C)[C@@H](Cc1ccccc1)C(=O)O)C(C)C)C(C)C)C(C)C` (X3-[NMeV][NMeV][NMeV][NMeA][NMeF]-OH): greater than 27, greater than 70 µM and 2.6 µM.
The matching figures for `C=CCCCCC(=O)N(C)[C@H](C(=O)N(C)[C@H](C(=O)N(C)[C@H](C(=O)N(C)[C@@H](C)C(=O)N(C)[C@@H](Cc1ccccc1)C(=O)OC)C(C)C)C(C)C)C(C)C` (X3-[NMeV][NMeV][NMeV][NMeA][NMeF]-OMe): 41, 24.7 µM and 0.6 µM.
The matching figures for `C#CCCCC[C@@H](C)C(=O)N(C)[C@H](C(=O)N(C)[C@H](C(=O)N[C@H](C(=O)N(C)[C@@H](C)C(=O)N(C)[C@@H](Cc1ccccc1)C(N)=O)C(C)C)C(C)C)C(C)C` [ALMIRAMIDE B] ({Oct7ynoyl(2R-Me)}-[NMeV][NMeV]V[NMeA][NMeF]-NH2): 8.7, 52.3 µM and 6 µM.
`C#CCCCCCC(=O)N(C)[C@H](C(=O)N(C)[C@H](C(=O)N(C)[C@H](C(=O)N(C)[C@@H](C)C(=O)N(C)[C@@H](Cc1ccccc1)C(=O)N(C)C)C(C)C)C(C)C)C(C)C` ({Oct(7)ynoyl}-[NMeV][NMeV][NMeV][NMeA][NMeF]-NMe2): the selectivity ratio in series [3] is 270. The CC50 in series [2] turned out to be 159 µM. Besides, the IC50 in series [1] was found to be 0.6 µM.
